For data set [1], the system named is HEp-2. Description: Cytotoxicity against human Hep2 cells assessed as inhibition of cell viability after 72 hrs by MTT assay. Format: functional, cell-based. The note with it: HEp-2, 72 h. Put shortly:
(§1)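 MTT assay. Leukaemic lines were seeded at 3 x 10^5 cells/mL and adherent lines at 1 x 10^5 cells/mL, then preincubated 24 h. Compounds were added at 0.098–25.0 µg/mL for 72 h, with MTT for the last 3 h. Formazan was dissolved in DMSO and read at 560 nm. IC50 came from regression; triplicate, two independent experiments.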
In general terms: Formazan colour is commonly taken as a measure of viable cells.

Data set [2] has as its system K562. Description: Cell cycle arrest in human K562 cells assessed as accumulation at G1-phase at 17 uM after 48 hrs by flow cytometry (reference value: 45.54 +/- 1.34%). Format: functional. Put shortly: (§2)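 K562 cells seeded at 3 x 10^5 cells/mL in RPMI-1640 and exposed 48 h at 37 °C, 5% CO2. Cells were stained with propidium iodide (Guava cell cycle kit) and 5,000 events acquired by flow cytometry. Vehicle control was 0.1% DMSO. Two independent experiments, each in triplicate.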
For orientation: Flow cytometry measures light scatter and fluorescence of single cells or particles in a stream.

For data set [3], the system named is K562. Description: Induction of mitochondrial membrane potential depolarization in human K562 cells at 17 uM after 48 hrs by Rho-123 staining based flow cytometry (reference value: 12.24 +/- 0.61%). The format is functional.
For data set [4], the system named is K562. Description: Cell cycle arrest in human K562 cells assessed as accumulation at G2/M-phase at 17 uM after 48 hrs by flow cytometry (reference value: 35.97 +/- 1.94%). The format is functional. Put shortly: as §2
Data set [5] relates to Erythrocyte. The experiment in a line: Hemolytic activity in human erythrocytes after 1 hr by spectrophotometric method. Format: ADME, cell-based. Put shortly: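 Human erythrocytes as a 2% suspension in 0.85% NaCl with 10 mM CaCl2 were exposed to 0.78–250 µg/mL for 1 h at room temperature. After centrifugation, released haemoglobin in the supernatant was read at 540 nm. Triton X-100 (1%) served as positive control; EC50 is the concentration giving 50% haemolysis.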

The subject of data set [6] is K562. Description: Cell cycle arrest in human K562 cells assessed as accumulation at S-phase at 17 uM after 48 hrs by flow cytometry (reference value: 17.39 +/- 0.84%). Format: functional. Put shortly:
as §2

The subject of data set [7] is HL-60. The experiment in a line: Cytotoxicity against human HL60 cells assessed as inhibition of cell viability at 25 ug/ml after 72 hrs by MTT assay relative to control. The format is functional. The note with it: HL-60, 72 h. Put shortly: (§3)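 Single-concentration MTT screen at 25 µg/mL for 72 h. Seeding was 3 x 10^5 cells/mL (HL-60, K562) or 1 x 10^5 cells/mL (adherent), with 24 h preincubation. MTT was added for the final 3 h, formazan dissolved in DMSO and absorbance read at 560 nm. Results are given as percent inhibition ± SD.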

In data set [8] the test system is NCI-H292. The experiment in a line: Cytotoxicity against human NCI-H292 cells assessed as inhibition of cell viability at 25 ug/ml after 72 hrs by MTT assay relative to control. The format is functional. The note with it: NCI-H292, 72 h. Put shortly: as §3
Data set [9] relates to K562. The experiment in a line: Cytotoxicity against human K562 cells assessed as inhibition of cell viability at 25 ug/ml after 72 hrs by MTT assay relative to control. Format: functional. As to conditions: K562, 72 h. Put shortly:
as §3

For data set [10], the system named is K562. The experiment in a line: Cytotoxicity against human K562 cells assessed as inhibition of cell viability by MTT assay. The format is functional, cell-based. As to conditions: TDE = time-dependent effect.
The subject of data set [11] is K562. Description: Induction of mitochondrial membrane potential depolarization in human K562 cells at 34 uM after 48 hrs by Rho-123 staining based flow cytometry (reference value: 12.24 +/- 0.61%). The format is functional.
The test system of data set [12] is K562. Description: Induction of DNA damage in human K562 cells at 34 uM after 48 hrs by propidium iodide staining based flow cytometry (reference value: 3.62 +/- 0.37%). The format is functional.
The test system of data set [13] is K562. The experiment in a line: Cell cycle arrest in human K562 cells assessed as accumulation at G2/M-phase at 34 uM after 48 hrs by flow cytometry (reference value: 35.97 +/- 1.94%). Format: functional. Put shortly: as §2
Data set [14] concerns HT-29. The experiment in a line: Cytotoxicity against human HT-29 cells assessed as inhibition of cell viability at 25 ug/ml after 72 hrs by MTT assay relative to control. The format is functional. As to conditions: HT-29, 72 h. In a few lines: as §3
The subject of data set [15] is HT-29. The experiment in a line: Cytotoxicity against human HT-29 cells assessed as inhibition of cell viability after 72 hrs by MTT assay. Format: functional, cell-based. As to conditions: HT-29, 72 h. In a few lines: as §1
Data set [16] concerns NCI-H292. Description: Cytotoxicity against human NCI-H292 cells assessed as inhibition of cell viability after 72 hrs by MTT assay. The format is functional, cell-based. As to conditions: NCI-H292, 72 h. In a few lines: as §1
Data set [17] relates to HEp-2. The experiment in a line: Cytotoxicity against human Hep2 cells assessed as inhibition of cell viability at 25 ug/ml after 72 hrs by MTT assay relative to control. The format is functional. The note with it: HEp-2, 72 h. Put shortly: as §3
Data set [18] in a line: Selectivity index, ratio of IC50 for human PBMC to IC50 for human K562 cells. The format is toxicity. The note with it: human PBMC and human K562 cells, read-out: Ratio IC50. In a few lines:
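Ratio of IC50 in PBMC (Alamar blue, 72 h) to IC50 in K562 cells (MTT, 72 h), calculated as SI = IC50(PBMC)/IC50(K562).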

Data set [19] relates to K562. The experiment in a line: Cytotoxicity against human K562 cells assessed as inhibition of cell viability after 72 hrs by MTT assay. Format: functional, cell-based. As to conditions: K562, 72 h. In a few lines:
as §1

Data set [20] deals with K562. The experiment in a line: Induction of DNA damage in human K562 cells at 17 uM after 48 hrs by propidium iodide staining based flow cytometry (reference value: 3.62 +/- 0.37%). Format: functional.
For data set [21], the system named is K562. The experiment in a line: Cytotoxicity against human K562 cells assessed as inhibition of cell viability after 48 hrs by MTT assay. Format: functional, cell-based. As to conditions: K562, 48 h. Put shortly:
(§4)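 K562 cells (3 x 10^5 cells/mL, RPMI-1640 with 10% FBS) were treated with serial dilutions for 24 or 48 h. Viability was read by MTT (absorbance at 560 nm after DMSO solubilisation), and IC50 was obtained by regression.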

Data set [22] deals with HL-60. Description: Cytotoxicity against human HL60 cells assessed as inhibition of cell viability after 72 hrs by MTT assay. The format is functional, cell-based. The note with it: HL-60, 72 h. In a few lines: as §1
The subject of data set [23] is PBMC. The experiment in a line: Cytotoxicity against human PBMC cells assessed as inhibition of cell viability after 72 hrs by alamar blue assay. The format is cell-based. Put shortly: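 PBMC from healthy donors were grown in RPMI-1640 with 20% FBS and 2% phytohaemagglutinin, then plated at 10^6 cells/mL. After 24 h, compounds (0.048–25 µg/mL, in DMSO) were added for 72 h. Resazurin was added for the final 24 h and absorbance read at 570 and 595 nm as percent of control.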
(In general: The colour change of resazurin is a common sign of viable cells or microbes.)

Data set [24] has as its system K562. Description: Cell cycle arrest in human K562 cells assessed as accumulation at S-phase at 34 uM after 48 hrs by flow cytometry (reference value: 17.39 +/- 0.84%). Format: functional. In a few lines:
as §2

For data set [25], the system named is K562. The experiment in a line: Cell cycle arrest in human K562 cells assessed as accumulation at G1-phase at 34 uM after 48 hrs by flow cytometry (reference value: 45.54 +/- 1.34%). Format: functional. In a few lines:
as §2

Data set [26] deals with K562. The experiment in a line: Cytotoxicity against human K562 cells assessed as inhibition of cell viability after 24 hrs by MTT assay. The note with it: K562, 24 h. The format is functional, cell-based. Put shortly:
as §4

In data set [27] the test system is K562. Description: Cell cycle arrest in human K562 cells assessed as accumulation at G2/M-phase at 0.2 uM after 48 hrs by flow cytometry (reference value: 35.97 +/- 1.94%). Format: functional. In a few lines: as §2
In data set [28] the test system is K562. The experiment in a line: Cell cycle arrest in human K562 cells assessed as accumulation at S-phase at 0.2 uM after 48 hrs by flow cytometry (reference value: 17.39 +/- 0.84%). The format is functional. Put shortly:
as §2

The subject of data set [29] is K562. The experiment in a line: Cell cycle arrest in human K562 cells assessed as accumulation at G1-phase at 0.2 uM after 48 hrs by flow cytometry (reference value: 45.54 +/- 1.34%). The format is functional. Put shortly:
as §2

For data set [30], the system named is K562. The experiment in a line: Induction of mitochondrial membrane potential depolarization in human K562 cells at 0.5 uM after 48 hrs by Rho-123 staining based flow cytometry (reference value: 12.24 +/- 0.61%). The format is functional.
Data set [31] relates to K562. The experiment in a line: Induction of DNA damage in human K562 cells at 0.5 uM after 48 hrs by propidium iodide staining based flow cytometry (reference value: 3.62 +/- 0.37%). Format: functional.

In general, IC50 refers to the point on the concentration scale where inhibition reaches its midpoint. As a reminder, the EC50 is the concentration at which the effect is half-maximal. High values mean a need for much substance, low ones an effect from little substance. Broadly, the inhibition is the change of the read-out against control, counted positive when it falls. `FC(F)(F)c1ccc(/C=N/Nc2nc(-c3ccc(Cl)cc3Cl)cs2)cc1`: the IC50 is 7.65 µM in data set [1]; 11.2 µM in data set [15]; 10.4 µM in data set [16]; 5.48 µM in [19]; 17.8 µM in [21]; 17.8 µM in data set [22]. Moreover, the figures for the IC50 in [23] and in data set [26] were 43 µM and over 60.1 µM, respectively. Moreover, the Activity was 85.25% in data set [2]; 25.05% in [3]; 7.51% in data set [4]; 7.23% in data set [6]; “Tde” in [10]; 37.12% in [11]. Besides, the Activity was determined as 22.43% in data set [12]; 11.47% in data set [13]; 19.74% in [20]; 6.72% in [24]; 82.74% in [25]. In addition, the EC50 in data set [5] is over 250 mg/L. Besides, the inhibition at 25 µg/mL amounted to 91.1% in [7]; 96.5% in [8]; 88.9% in [9]; 79.5% in data set [14]; 96.7% in data set [17]. Also, the selectivity ratio in data set [18] worked out at 7.85.
Take `N=C(S)N/N=C/c1ccc(C(F)(F)F)cc1`: the IC50 in data set [1] turned out to be 6.27 µM; in data set [15], 9.02 µM; in [16], 10.8 µM; in data set [19], 6.42 µM; in data set [21] it was 34 µM; in data set [22], 12.7 µM. The results for the IC50 in [23] and in data set [26] were 80.2 µM and over 101 µM, respectively. This compound also registered an EC50 in data set [5] of over 250 mg/L. Also, the inhibition at 25 µg/mL in data set [7] was 95.3%; in [8] it was 89.5%; in data set [9], 87.2%; in data set [14] it was 85.4%; in [17], 91.8%. In addition, in data set [10], the Activity entry is “Tde”. Also, the selectivity ratio in data set [18] amounted to 12.5.
Take `COc1cccc2c1C(=O)c1c(O)c3c(c(O)c1C2=O)C[C@@](O)(C(=O)CO)C[C@@H]3O[C@H]1C[C@H](N)[C@H](O)[C@H](C)O1` [DOXORUBICIN]: the IC50 turned out to be 1.21 µM in data set [1]; 0.69 µM in data set [15]; 0.19 µM in data set [16]; 1.38 µM in data set [19]; 0.19 µM in [22]; 0.38 µM in data set [23]. Also, the Activity in data set [27] came out at 81.29%; in data set [28], 10.67%; in data set [29], 9.53%; in [30], 23.6%; in data set [31], 19.69%.
